Results as given in ChEMBL document CHEMBL3124905, “Isothiocoumarin-3-carboxylic acid derivatives: synthesis, anticancer and antitrypanosomal activity evaluation” (Eur J Med Chem, 2014).
Blank lines part the entries; values can stand above or below the molecule they belong to. The source made the active and inactive calls. The rule behind the calls is not given here.

How the values were obtained:
Assay type in all cases: functional
[1] = tested on: Trypanosoma brucei brucei; assay: Antitrypanosomal activity against bloodstream form of Trypanosoma brucei brucei strain 90-13 assessed as inhibition of parasite growth at 1 ug/ml after 72 hrs by resazurin reduction test; conditions: strain 90-13, 72 h
Method in brief: (§1)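 Trypanosoma brucei brucei 90-13 bloodstream forms, grown in HMI9 with 10% FCS at 37 °C under 5% CO2. Log-phase parasites were seeded at 10^5 cells/mL with or without inhibitor, with stocks prepared in DMSO. After 72 h, resazurin was added and fluorescence was read at 530/590 nm after a further 4 h. Percent growth inhibition was calculated versus drug-free parasites, with DMSO as control.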

[2] = tested on: Trypanosoma brucei brucei; assay: Antitrypanosomal activity against bloodstream form of Trypanosoma brucei brucei strain 90-13 assessed as inhibition of parasite growth at 10 ug/ml after 72 hrs by resazurin reduction test; conditions: strain 90-13, 72 h; method in brief: as §1
SF-268 = assay: Anticancer activity against human SF268 cells assessed as cell growth at 100 uM after 48 hrs by SRB assay; conditions: SF-268, 48 h, read-out: Activity
Method in brief: (§2)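 NCI one-dose primary screen on a three-line panel (breast MCF7, lung NCI-H460, CNS SF-268). Cells were inoculated and preincubated 24–48 h, then exposed to a single concentration of 10−4 M for 48 h. The endpoint was sulforhodamine B protein staining, and results are expressed as percent growth relative to untreated control cells. Negative values denote cytotoxicity.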

NCI-H460 [3] = assay: Anticancer activity against human NCI-H460 cells assessed as cell growth at 100 uM after 48 hrs by SRB assay; conditions: NCI-H460, 48 h, read-out: Activity; method in brief: as §2
MCF7 = assay: Anticancer activity against human MCF7 cells assessed as cell growth at 100 uM after 48 hrs by SRB assay; conditions: MCF7, 48 h, read-out: Activity; method in brief: as §2
SF-295 = assay: Growth inhibition of human SF295 cells after 48 hrs by SRB assay
Method in brief: (§3)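 NCI five-dose assay against the ~60-cell-line panel (nine cancer types). Tenfold dilutions from 10−4 to 10−8 M were used with continuous 48-h exposure and SRB absorbance readout. Percent growth was computed from time-zero, control and treated absorbances. GI50 is the concentration giving 50% lower net protein increase than controls. Values not reached are reported as beyond the tested range.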

NCI/ADR-RES = assay: Growth inhibition of human NCI/ADR-RES cells after 48 hrs by SRB assay; method in brief: as §3
ACHN = assay: Growth inhibition of human ACHN cells after 48 hrs by SRB assay; method in brief: as §3
TK-10 = assay: Growth inhibition of human TK10 cells after 48 hrs by SRB assay
Method in brief: (§4)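 NCI ~60-cell-line five-dose screen. Cells were preincubated 24-48 h, then given compound at 10-fold dilutions from 10^-4 to 10^-8 M with 48 h continuous exposure. SRB protein stain was read by absorbance at time zero, in untreated control and with drug. GI50 was derived from [(Ti-Tz)/(C-Tz)]x100=50, TGI from Ti=Tz, and LC50 from [(Ti-Tz)/Tz]x100=-50.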

HOP-62 = assay: Growth inhibition of human HOP62 cells after 48 hrs by SRB assay; method in brief: as §3
UACC-257 = assay: Growth inhibition of human UACC257 cells after 48 hrs by SRB assay; method in brief: as §4
SNB- = assay: Growth inhibition of human SNB cells after 48 hrs by SRB assay; method in brief: as §3
U-251 = assay: Growth inhibition of human U251 cells after 48 hrs by SRB assay; method in brief: as §4
HCT-116 = assay: Growth inhibition of human HCT116 cells after 48 hrs by SRB assay; method in brief: as §3
NCI-H322M = assay: Growth inhibition of human NCI-H322M cells after 48 hrs by SRB assay; method in brief: as §3
LOX IMVI = assay: Growth inhibition of human LOXIMVI cells after 48 hrs by SRB assay; method in brief: as §3
HOP69 = assay: Growth inhibition of human […] cells after 48 hrs by SRB assay; method in brief: as §3
Malme-3M = assay: Growth inhibition of human MALME-3M cells after 48 hrs by SRB assay; method in brief: as §3
NCI-H522 = assay: Growth inhibition of human NCI-H522 cells after 48 hrs by SRB assay; method in brief: as §3
HCC 2998 = assay: Growth inhibition of human HCC2998 cells after 48 hrs by SRB assay; method in brief: as §3
HOP-92 = assay: Growth inhibition of human HOP92 cells after 48 hrs by SRB assay; method in brief: as §3
RXF 393 = assay: Growth inhibition of human RXF393 cells after 48 hrs by SRB assay; method in brief: as §3
786-0 [4] = assay: Growth inhibition of human 786-0 cells after 48 hrs by SRB assay; method in brief: as §3
NCI-H460 [5] = assay: Growth inhibition of human NCI-H460 cells after 48 hrs by SRB assay; method in brief: as §3
EKVX = assay: Growth inhibition of human EKVX cells after 48 hrs by SRB assay; method in brief: as §3
UACC-62 = assay: Growth inhibition of human UACC62 cells after 48 hrs by SRB assay; method in brief: as §4
UO-31 = assay: Growth inhibition of human UO31 cells after 48 hrs by SRB assay; method in brief: as §4
BT-549 = assay: Growth inhibition of human BT549 cells after 48 hrs by SRB assay; method in brief: as §3
OVCAR-4 = assay: Growth inhibition of human OVCAR4 cells after 48 hrs by SRB assay; method in brief: as §3
SNB-75 = assay: Growth inhibition of human SNB75 cells after 48 hrs by SRB assay; method in brief: as §3
MOLT-4 = assay: Growth inhibition of human MOLT4 cells after 48 hrs by SRB assay; method in brief: as §3
NCI-H23 = assay: Growth inhibition of human NCI-H23 cells after 48 hrs by SRB assay; method in brief: as §3
CCRF-CEM = assay: Growth inhibition of human CCRF-CEM cells after 48 hrs by SRB assay; method in brief: as §3
OVCAR-8 = assay: Growth inhibition of human OVCAR8 cells after 48 hrs by SRB assay; method in brief: as §3
CAKI-1 = assay: Growth inhibition of human CAKI-1 cells after 48 hrs by SRB assay; method in brief: as §3
SR = assay: Growth inhibition of human SR cells after 48 hrs by SRB assay; method in brief: as §4
SK-MEL-5 = assay: Growth inhibition of human SK-MEL-5 cells after 48 hrs by SRB assay; method in brief: as §3
MDA-MB-231 = assay: Growth inhibition of human MDA-MB-231/ATCC cells after 48 hrs by SRB assay; method in brief: as §3
KM12 = assay: Growth inhibition of human KM12 cells after 48 hrs by SRB assay; method in brief: as §3
OVCAR-5 = assay: Growth inhibition of human OVCAR5 cells after 48 hrs by SRB assay; method in brief: as §3
SF-539 = assay: Growth inhibition of human SF539 cells after 48 hrs by SRB assay; method in brief: as §3
PC-3 = assay: Growth inhibition of human PC3 cells after 48 hrs by SRB assay; method in brief: as §3
Hs-578T = assay: Growth inhibition of human Hs 578T cells after 48 hrs by SRB assay; method in brief: as §3
M14 = assay: Growth inhibition of human M14 cells after 48 hrs by SRB assay; method in brief: as §3
OVCAR-3 = assay: Growth inhibition of human OVCAR3 cells after 48 hrs by SRB assay; method in brief: as §3
RPMI18226 = assay: Growth inhibition of human […] cells after 48 hrs by SRB assay; method in brief: as §3
A549 = assay: Growth inhibition of human A549/ATCC cells after 48 hrs by SRB assay; method in brief: as §3
MDA-MB-435 = assay: Growth inhibition of human MDA-MB-435 cells after 48 hrs by SRB assay; method in brief: as §3
786-0 [6] = assay: Growth inhibition of human 786-O cells after 48 hrs by SRB assay; method in brief: as §3

SMILES: COc1ccc2cc(C(=O)Nc3ccccc3C(F)(F)F)sc(=O)c2c1OC
inhibition at 1 µg/mL [1]: 6.86% | inhibition at 10 µg/mL [2]: 2.91% | growth at 100 µM (SF-268): 107% | growth at 100 µM (NCI-H460 [3]): 90% | growth at 100 µM (MCF7): 99%

SMILES: O=C(c1cc2ccccc2c(=O)s1)N1CCOCC1
inhibition at 1 µg/mL [1]: 8.13% | inhibition at 10 µg/mL [2]: 8.15% | growth at 100 µM (SF-268): 111% | growth at 100 µM (NCI-H460 [3]): 109% | growth at 100 µM (MCF7): 114%

SMILES: O=C(O)c1cc2ccccc2c(=O)s1
inhibition at 1 µg/mL [1]: 16.8% | inhibition at 10 µg/mL [2]: 0.05%

SMILES: O=C(Nc1nccs1)c1cc2ccccc2c(=O)s1
growth at 100 µM (SF-268): 90% | growth at 100 µM (NCI-H460 [3]): 93% | growth at 100 µM (MCF7): 91%

pGI50 (ACHN): inactive | pGI50 (U-251): inactive | pGI50 (HCT-116): inactive | pGI50 (NCI-H322M): inactive | pGI50 (NCI-H522): inactive | pGI50 (HCC 2998): inactive | pGI50 (786-0 [4]): inactive | pGI50 (NCI-H460 [5]): inactive | pGI50 (BT-549): inactive | pGI50 (OVCAR-4): inactive | pGI50 (MOLT-4): inactive | pGI50 (NCI-H23): inactive | pGI50 (CCRF-CEM): inactive | pGI50 (OVCAR-8): inactive | pGI50 (SK-MEL-5): inactive | pGI50 (MDA-MB-231): inactive | pGI50 (OVCAR-5): inactive | pGI50 (PC-3): inactive | pGI50 (OVCAR-3): inactive | pGI50 (A549): inactive | pGI50 (MDA-MB-435): inactive | pGI50 (786-0 [6]): inactive
SMILES: COc1ccc2cc(C(=O)Nc3nccs3)sc(=O)c2c1OC
pGI50 (SF-295): inactive | pTGI (SF-295): inactive | pGI50 (NCI/ADR-RES): inactive | pTGI (NCI/ADR-RES): inactive | pTGI (ACHN): inactive | pGI50 (TK-10): inactive | pTGI (TK-10): inactive | pGI50 (HOP-62): inactive | pTGI (HOP-62): inactive | pGI50 (UACC-257): inactive | pTGI (UACC-257): inactive | pGI50 (SNB-): inactive | pTGI (SNB-): inactive | pTGI (U-251): inactive | pTGI (HCT-116): inactive | pTGI (NCI-H322M): inactive | pGI50 (LOX IMVI): inactive | pTGI (LOX IMVI): inactive | pGI50 (HOP69): inactive | pTGI (HOP69): inactive | growth at 100 µM (SF-268): 98% | pGI50 (Malme-3M): inactive | pTGI (Malme-3M): inactive | pTGI (NCI-H522): inactive | pTGI (HCC 2998): inactive | pGI50 (HOP-92): inactive | pTGI (HOP-92): inactive | pGI50 (RXF 393): inactive | pTGI (RXF 393): inactive | pTGI (786-0 [4]): inactive | pTGI (NCI-H460 [5]): inactive | pGI50 (EKVX): inactive | pTGI (EKVX): inactive | pGI50 (UACC-62): inactive | pTGI (UACC-62): inactive | pGI50 (UO-31): inactive | pTGI (UO-31): inactive | pTGI (BT-549): inactive | pTGI (OVCAR-4): inactive | growth at 100 µM (NCI-H460 [3]): 94% | pGI50 (SNB-75): inactive | pTGI (SNB-75): inactive | pTGI (MOLT-4): inactive | pTGI (NCI-H23): inactive | pTGI (CCRF-CEM): inactive | pTGI (OVCAR-8): inactive | pGI50 (CAKI-1): inactive | pTGI (CAKI-1): inactive | pGI50 (SR): inactive | pTGI (SR): inactive | pTGI (SK-MEL-5): inactive | growth at 100 µM (MCF7): 95% | pTGI (MDA-MB-231): inactive | pGI50 (KM12): inactive | pTGI (KM12): inactive | pTGI (OVCAR-5): inactive | pGI50 (SF-539): inactive | pTGI (SF-539): inactive | pTGI (PC-3): inactive | pGI50 (Hs-578T): inactive | pTGI (Hs-578T): inactive | pGI50 (M14): inactive | pTGI (M14): inactive | pTGI (OVCAR-3): inactive | pGI50 (RPMI18226): inactive | pTGI (RPMI18226): inactive | pTGI (A549): inactive | pTGI (MDA-MB-435): inactive | pTGI (786-0 [6]): inactive
